Assay results collected from several papers.

SMILES	system	conditions	measurement	result
C[C@H]1[C@@H](O)O[C@@H]2O[C@@]3(C)CC[C@H]4[C@H](C)CC[C@@H]1[C@@]24OO3	Sprague-Dawley rat, plasma	oral, 10 mg/kg	AUC(0-t)	197 ng·h/mL
Cc1c(C(=O)O)ccc2c3n(nc12)[C@@H]1[C@H](C3)N(CC2CC2)[C@@]2(C(=O)Nc3cc(Cl)ccc32)[C@H]1c1cccc(Cl)c1F	male rat, plasma	oral, 2 mg/kg	AUC(0-inf)	64.2 µM·h
CCC[C@H](NC(=O)[C@@H]1CCCN1C(=O)[C@@H](NC(=O)[C@H](N)CC(N)=O)[C@@H](C)CC)C(=O)N[C@@H](CC(C)C)C(=O)N[C@@H](Cc1ccc(O)cc1)C(=O)N[C@H](CO)C(=O)N[C@@H](Cc1ccccc1)C(=O)N[C@@H](C)C(=O)N[C@H](CO)C(N)=O	rat, plasma	subcutaneous, 10 mg/kg, single dose	AUC(0-t)	1200 ng·h/mL
O=C1c2ccncc2C(=O)c2c1[nH]c1ccccc21	rat, plasma	intravenous, 5 mg/kg, single dose	AUC(0-inf)	8.58 µM·h
C=C(F)C(=O)N1CCN(c2nc(OC[C@@H]3CCCN3C)nc3c2CCN(c2cccc4cccc(Cl)c24)C3)C[C@@H]1CC#N	male Sprague-Dawley rat, plasma	intravenous, 5 mg/kg	AUC(0-t)	1860 ng·h/mL
O=C1CC[C@H](N2Cc3cc(N4CCN(CC5CCN(c6ccc([C@@H]7c8ccc(O)cc8CC[C@@H]7c7ccccc7)cc6)CC5)CC4)ccc3C2=O)C(=O)N1	female Sprague-Dawley rat, plasma	oral, 20 mg/kg, fasted	AUC(0-t)	11000 ng·h/mL
O=c1cc(-c2ccc(O)c(O)c2)oc2cc(O)cc(O)c12	male Sprague-Dawley rat, plasma	oral, 30 mg/kg	AUC(0-inf)	98.6 ng·h/mL
COc1ccc2cc3n(c(=O)c2c1OC)CCc1cc2c(cc1-3)OCO2	male Sprague-Dawley rat, blood	oral, 50 mg/kg	AUC(0-inf)	985 ng·h/mL
CC(=Nc1ccc(N=Cc2cnccn2)cc1)N(C)C	male Sprague-Dawley rat, plasma	oral, 200 mg/kg	AUC(0-t)	305 ng·h/mL
O=C(C=Cc1ccccc1)Nc1cc(-c2ccnc(N3CCC(O)CC3)c2)ccn1	female Sprague-Dawley rat, plasma	oral, 50 mg/kg	AUC(0-inf)	1400 ng·h/mL
CC1(CN)CCN(c2cnc3c(Sc4ccncc4Cl)n[nH]c3n2)CC1	male Sprague-Dawley rat, plasma	oral, 10 mg/kg	AUC	411 ng·h/mL
N#C[C@@]12C[C@@H]1[C@@H](n1cnc3c(N[C@@H](C4CCC4)C4CC4)nc(I)nc31)[C@H](O)[C@@H]2O	male Wistar rat, plasma	oral, 1 mg/kg	AUC(0-inf)	19.2 ng·h/mL
